ChEMBL document CHEMBL2331220, “Benzimidazole clubbed with triazolo-thiadiazoles and triazolo-thiadiazines: new anticancer agents” (2013)

Experiments:
Type in all cases: functional
MDA-MB-468 = experiment: Cytotoxicity against human MDA-MB-468 cells after 48 hrs by SRB assay; settings: MDA-MB-468, 48 h
Summary of the method: (§1)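 NCI 60-line five-dose screen. Cells were preincubated 24 h at 37 °C under 5% CO2 and 100% humidity, and time-zero plates were TCA-fixed when compound was added. Five 10-fold concentrations (0.01–100) were tested for 48 h. Cells were fixed with cold TCA (final 10%, 60 min, 4 °C), stained with 0.4% SRB for 10 min, and read at 515 nm. GI50, TGI and LC50 came from growth-percentage formulas, with out-of-range values given as > or <.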

Hs-578T = experiment: Cytotoxicity against human Hs578T cells after 48 hrs by SRB assay
Summary of the method: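 NCI five-dose screen: cells preincubated 24 h at 37 °C, 5% CO₂, with time-zero plates TCA-fixed. Five 10-fold dilutions (0.01–100) were added and cells incubated for 48 h, then fixed in 10% TCA for 60 min at 4 °C. Staining used 0.4% SRB in 1% acetic acid, solubilised in 10 mM Tris, with A515 read. GI₅₀, TGI and LC₅₀ were derived from Tz, control and test absorbances.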

BT-549 = experiment: Cytotoxicity against human BT549 cells after 48 hrs by SRB assay; settings: BT-549, 48 h; summary of the method: as §1
DU-145 = experiment: Cytotoxicity against human DU145 cells after 48 hrs by SRB assay; settings: DU-145, 48 h; summary of the method: as §1
MCF7 = experiment: Cytotoxicity against human MCF7 cells after 48 hrs by SRB assay; settings: MCF7, 48 h; summary of the method: as §1
A498 = experiment: Cytotoxicity against human A498 cells after 48 hrs by SRB assay; settings: A498, 48 h; summary of the method: as §1
OVCAR-8 = experiment: Cytotoxicity against human OVCAR8 cells after 48 hrs by SRB assay; settings: OVCAR-8, 48 h; summary of the method: as §1
NCI/ADR-RES = experiment: Cytotoxicity against human NCI/ADR-RES cells after 48 hrs by SRB assay; summary of the method: as §1
UACC-257 = experiment: Cytotoxicity against human UACC257 cells after 48 hrs by SRB assay; settings: UACC-257, 48 h
Summary of the method: (§2)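 NCI 60-line five-dose screen: cells plated, held 24 h at 37 °C, 5% CO₂ before treatment, with a TCA-fixed time-zero plate. Five final concentrations (0.01–100 µM, 10-fold dilutions) for 48 h. Cells fixed with cold TCA (10% final) and stained with 0.4% SRB in 1% acetic acid. Dye dissolved in 10 mM Tris and read at 515 nm. GI₅₀, TGI and LC₅₀ taken from percent-growth curves.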

SK-MEL-28 = experiment: Cytotoxicity against human SK-MEL-28 cells after 48 hrs by SRB assay; settings: SK-MEL-28, 48 h; summary of the method: as §1
M14 = experiment: Cytotoxicity against human M14 cells after 48 hrs by SRB assay; settings: M14, 48 h; summary of the method: as §1
SNB-75 = experiment: Cytotoxicity against human SNB75 cells after 48 hrs by SRB assay; settings: SNB-75, 48 h; summary of the method: as §2
SF-268 = experiment: Cytotoxicity against human SF268 cells after 48 hrs by SRB assay; settings: SF-268, 48 h; summary of the method: as §1
SW-620 = experiment: Cytotoxicity against human SW620 cells after 48 hrs by SRB assay; settings: SW-620, 48 h; summary of the method: as §2
HCC 2998 = experiment: Cytotoxicity against human HCC2998 cells after 48 hrs by SRB assay; settings: HCC 2998, 48 h; summary of the method: as §1
[1] = Cytotoxicity against human EKVX cells after 48 hrs by SRB assay; summary of the method: as §1
A549 = experiment: Cytotoxicity against human A549 cells after 48 hrs by SRB assay; settings: A549, 48 h; summary of the method: as §1
CCRF-CEM = experiment: Cytotoxicity against human CCRF-CEM cells after 48 hrs by SRB assay; summary of the method: as §1
[2] = read-out: LC50 (the source's name)
[3] = read-out: pLC50 (the source's name) (converted)

O=C(CCc1nnc2sc(-c3ccc(Cl)cc3Cl)nn12)c1nc2ccccc2[nH]1
GI50 (MDA-MB-468; read-out: GI50): 699 nM
LC50 (MDA-MB-468; read-out: LC50): 5410 nM
TGI (MDA-MB-468; read-out: TGI): 2150 nM
GI50 (MDA-MB-468; read-out: pGI50 (converted)): 692 nM
LC50 (MDA-MB-468; read-out: pLC50 (converted)): 5370 nM
TGI (MDA-MB-468; read-out: pTGI (converted)): 2140 nM
GI50 (Hs-578T; read-out: GI50): 478 nM
CC50 (Hs-578T; [2]): > 100000 nM
GI50 (Hs-578T; read-out: pGI50 (converted)): 479 nM
CC50 (Hs-578T; [3]): > 100000 nM
GI50 (BT-549; read-out: GI50): 2160 nM
LC50 (BT-549; read-out: LC50): > 100000 nM
TGI (BT-549; read-out: TGI): 4770 nM
GI50 (BT-549; read-out: pGI50 (converted)): 2140 nM
LC50 (BT-549; read-out: pLC50 (converted)): > 100000 nM
TGI (BT-549; read-out: pTGI (converted)): 4790 nM
GI50 (DU-145; read-out: GI50): 1200 nM
CC50 (DU-145; [2]): 5020 nM
TGI (DU-145; read-out: TGI): 2460 nM
GI50 (DU-145; read-out: pGI50 (converted)): 1200 nM
CC50 (DU-145; [3]): 5010 nM
TGI (DU-145; read-out: pTGI (converted)): 2450 nM
GI50 (MCF7; read-out: GI50): 355 nM
LC50 (MCF7; read-out: LC50): 5970 nM
TGI (MCF7; read-out: TGI): 1500 nM
GI50 (MCF7; read-out: pGI50 (converted)): 355 nM
LC50 (MCF7; read-out: pLC50 (converted)): 6030 nM
TGI (MCF7; read-out: pTGI (converted)): 1510 nM
GI50 (A498; read-out: GI50): 1100 nM
LC50 (concentration giving 50% net cell kill) (A498; read-out: LC50): 4890 nM
TGI (A498; read-out: TGI): 2320 nM
GI50 (A498; read-out: pGI50 (converted)): 1100 nM
LC50 (concentration giving 50% net cell kill) (A498; read-out: pLC50 (converted)): 4900 nM
TGI (A498; read-out: pTGI (converted)): 2340 nM
GI50 (OVCAR-8; read-out: GI50): 2580 nM
LC50 (lethal concentration 50%) (OVCAR-8; read-out: LC50): > 100000 nM
TGI (OVCAR-8; read-out: TGI): > 100000 nM
GI50 (OVCAR-8; read-out: pGI50 (converted)): 2570 nM
LC50 (lethal concentration 50%) (OVCAR-8; read-out: pLC50 (converted)): > 100000 nM
TGI (OVCAR-8; read-out: pTGI): > 100000 nM
GI50 (NCI/ADR-RES; read-out: GI50): 1560 nM
LC50 (NCI/ADR-RES; read-out: LC50): > 100000 nM
TGI (NCI/ADR-RES; read-out: TGI): 5800 nM
GI50 (NCI/ADR-RES; read-out: pGI50 (converted)): 1550 nM
LC50 (NCI/ADR-RES; read-out: pLC50 (converted)): > 100000 nM
TGI (NCI/ADR-RES; read-out: pTGI (converted)): 5750 nM
GI50 (UACC-257; read-out: GI50): 2100 nM
LC50 (UACC-257; read-out: LC50): 22500 nM
TGI (UACC-257; read-out: TGI): 5010 nM
GI50 (UACC-257; read-out: pGI50 (converted)): 2090 nM
LC50 (UACC-257; read-out: pLC50 (converted)): 22400 nM
TGI (UACC-257; read-out: pTGI (converted)): 5010 nM
GI50 (SK-MEL-28; read-out: GI50): 474 nM
CC50 (SK-MEL-28; [2]): 4240 nM
TGI (SK-MEL-28; read-out: TGI): 1670 nM
GI50 (SK-MEL-28; read-out: pGI50 (converted)): 479 nM
CC50 (SK-MEL-28; [3]): 4270 nM
TGI (SK-MEL-28; read-out: pTGI (converted)): 1660 nM
GI50 (M14; read-out: GI50): 596 nM
TGI (M14; read-out: TGI): 2450 nM
GI50 (M14; read-out: pGI50 (converted)): 603 nM
TGI (M14; read-out: pTGI (converted)): 2450 nM
GI50 (SNB-75; read-out: GI50): 1960 nM
CC50 (SNB-75; [2]): 17100 nM
TGI (SNB-75; read-out: TGI): 4650 nM
GI50 (SNB-75; read-out: pGI50 (converted)): 1950 nM
CC50 (SNB-75; [3]): 17000 nM
TGI (SNB-75; read-out: pTGI (converted)): 4680 nM
GI50 (SF-268; read-out: GI50): 740 nM
CC50 (SF-268; [2]): 5150 nM
TGI (SF-268; read-out: TGI): 2140 nM
GI50 (SF-268; read-out: pGI50 (converted)): 741 nM
CC50 (SF-268; [3]): 5130 nM
TGI (SF-268; read-out: pTGI (converted)): 2140 nM
GI50 (SW-620; read-out: GI50): 204 nM
CC50 (SW-620; [2]): 2480 nM
TGI (SW-620; read-out: TGI): 545 nM
GI50 (SW-620; read-out: pGI50 (converted)): 204 nM
CC50 (SW-620; [3]): 2510 nM
TGI (SW-620; read-out: pTGI (converted)): 550 nM
GI50 (HCC 2998; read-out: GI50): 1630 nM
CC50 (HCC 2998; [2]): 6290 nM
TGI (HCC 2998; read-out: TGI): 3200 nM
GI50 (HCC 2998; read-out: pGI50 (converted)): 1620 nM
CC50 (HCC 2998; [3]): 6310 nM
TGI (HCC 2998; read-out: pTGI (converted)): 3160 nM
GI50 ([1]; read-out: GI50): 1530 nM
TGI ([1]; read-out: TGI): 3690 nM
GI50 ([1]; read-out: pGI50 (converted)): 1550 nM
TGI ([1]; read-out: pTGI (converted)): 3720 nM
GI50 (A549; read-out: GI50): 2070 nM
CC50 (A549; [2]): > 100000 nM
TGI (A549; read-out: TGI): 5630 nM
GI50 (A549; read-out: pGI50 (converted)): 2090 nM
CC50 (A549; [3]): > 100000 nM
TGI (A549; read-out: pTGI (converted)): 5620 nM
GI50 (CCRF-CEM; read-out: GI50): 265 nM
CC50 (CCRF-CEM; [2]): > 100000 nM
TGI (CCRF-CEM; read-out: TGI): 974 nM
GI50 (CCRF-CEM; read-out: pGI50 (converted)): 263 nM
CC50 (CCRF-CEM; [3]): > 100000 nM
TGI (CCRF-CEM; read-out: pTGI (converted)): 977 nM
